# Test results taken from PMC12435242 (Proceedings of the National Academy of Sciences of the …, 2025).
# What was measured:
# all SV2 members (SV2s) = conditions: cited from earlier work
# [1] = system: SV2A compared to SV2B and SV2C; conditions: cited from earlier work
# SV2A-D670A = SV2A-D670A (Homo sapiens, UniProt Q7L0J3, D670A); assay: 3H-LEV binding with or without UCB1244283, primary site mutant
# SV2A-W300A = SV2A-W300A (Homo sapiens, UniProt Q7L0J3, W300A); assay: as above
# SV2A L655Q mutant = SV2A L655Q mutant (Homo sapiens, UniProt Q7L0J3, L655Q); assay: 3H-LEV filter binding, concentration-response of UCB1244283; conditions: 3H-LEV 3.3 µM
# SV2A L655Q mutant, sequence (Q7L0J3 65-742 L655Q limits assumed): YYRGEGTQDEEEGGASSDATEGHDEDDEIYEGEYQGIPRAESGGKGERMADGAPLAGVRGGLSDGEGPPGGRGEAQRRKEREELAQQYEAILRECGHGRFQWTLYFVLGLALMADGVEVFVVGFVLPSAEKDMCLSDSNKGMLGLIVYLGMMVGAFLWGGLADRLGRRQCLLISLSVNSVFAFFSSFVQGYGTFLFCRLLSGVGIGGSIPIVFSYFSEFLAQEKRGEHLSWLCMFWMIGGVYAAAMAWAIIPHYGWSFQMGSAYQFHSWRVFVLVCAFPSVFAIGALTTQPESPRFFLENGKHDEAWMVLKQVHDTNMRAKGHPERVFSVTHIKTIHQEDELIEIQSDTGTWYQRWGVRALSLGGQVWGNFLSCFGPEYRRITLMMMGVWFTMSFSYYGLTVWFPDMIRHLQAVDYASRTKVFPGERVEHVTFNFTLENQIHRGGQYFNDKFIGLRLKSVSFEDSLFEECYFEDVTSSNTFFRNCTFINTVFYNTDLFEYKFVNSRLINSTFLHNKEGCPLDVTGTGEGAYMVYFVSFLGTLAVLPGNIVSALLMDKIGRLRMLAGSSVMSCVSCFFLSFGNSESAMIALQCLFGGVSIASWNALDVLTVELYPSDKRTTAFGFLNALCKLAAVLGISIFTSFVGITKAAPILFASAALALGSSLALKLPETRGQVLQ
# Summary of the method: (§1)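 Membranes came from tsA201 cells transfected with PEI and harvested at 48–60 h. Cells expressed human SV2A mutants lacking residues 1–64, tagged C-terminally with mVenus/TwinStrep/His10. Equal protein per FSEC was used. Incubation was 45 min on ice with 3H-LEV 3.3 µM plus test compound, 1 nM–30 µM final. Nonspecific binding was set with 1 mM unlabeled PSL. Filtration used 1% PEI-soaked glass-fibre filters, with an ice-cold TBS150 wash, then scintillation counting. Assays were run in triplicate and fitted to a three-parameter log(agonist)–response curve.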
# sound-sensitive mice = conditions: cited from earlier work
# SV2A-F184A = SV2A-F184A (Homo sapiens, UniProt Q7L0J3, F184A); assay: 3H-LEV filter binding, concentration-response of UCB1244283
# SV2A-F184A, sequence (Q7L0J3 65-742 F184A limits assumed): as the sequence (Q7L0J3 65-742 L655Q limits assumed) above, with F120A, Q591L counted along it
# Summary of the method: (§2)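 Human SV2AΔ64 (C-terminal mVenus/TwinStrep/His10), wild-type or point mutant, PEI-transfected into suspension tsA201 cells. Membranes harvested 48–60 h later and loaded at equal SV2A by FSEC. Incubated 45 min on ice with 3.3 µM 3H-LEV and test compound 1 nM–30 µM; nonspecific binding defined with 1 mM PSL. PEI-soaked glass-fibre filtration, scintillation counting. EC50 by three-parameter log(agonist) fit; triplicate; mean ± SEM.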
# PSL-bound SV2A complex = conditions: cited from earlier work
# SV2A [2] = conditions: cited from earlier work
# SV2A-F188A = SV2A-F188A (Homo sapiens, UniProt Q7L0J3, F188A); assay: 3H-LEV filter binding, concentration-response of UCB1244283
# SV2A-F188A, sequence (Q7L0J3 65-742 F188A limits assumed): as the sequence (Q7L0J3 65-742 L655Q limits assumed) above, with F124A, Q591L counted along it
# Summary of the method: as §2
# [3] = system: SV2A in human brain membranes; conditions: cited from earlier work
# [4] = target: wild-type SV2A (SV2AΔ64-mVenus) (Homo sapiens, UniProt Q7L0J3); assay: 3H-LEV filter binding, concentration-response of UCB1244283
# wild-type SV2A (SV2AΔ64-mVenus), sequence (Q7L0J3 65-742 limits assumed, stated change not applied): as the sequence (Q7L0J3 65-742 L655Q limits assumed) above, with Q591L counted along it
# Summary of the method: as §2
# SV2A G659N mutant = SV2A G659N mutant (Homo sapiens, UniProt Q7L0J3, G659N); assay: 3H-LEV filter binding, concentration-response of UCB1244283; conditions: 3H-LEV 3.3 µM
# SV2A G659N mutant, sequence (Q7L0J3 65-742 G659N limits assumed): as the sequence (Q7L0J3 65-742 L655Q limits assumed) above, with Q591L, G595N counted along it
# Summary of the method: as §1
# SV2A T465A mutant = SV2A T465A mutant (Homo sapiens, UniProt Q7L0J3, T465A); assay: as above; conditions: 3H-LEV 3.3 µM
# SV2A T465A mutant, sequence (Q7L0J3 65-742 T465A limits assumed): as the sequence (Q7L0J3 65-742 L655Q limits assumed) above, with T401A, Q591L counted along it
# Summary of the method: as §1
# SV2A-G659C = SV2A-G659C (Homo sapiens, UniProt Q7L0J3, G659C); assay: 3H-LEV filter binding, concentration-response of UCB1244283
# SV2A-G659C, sequence (Q7L0J3 65-742 G659C limits assumed): as the sequence (Q7L0J3 65-742 L655Q limits assumed) above, with Q591L, G595C counted along it
# SV2A A308S mutant = SV2A A308S mutant (Homo sapiens, UniProt Q7L0J3, A308S); assay: 3H-LEV filter binding, concentration-response of UCB1244283; conditions: 3H-LEV 3.3 µM
# SV2A A308S mutant, sequence (Q7L0J3 65-742 A308S limits assumed): as the sequence (Q7L0J3 65-742 L655Q limits assumed) above, with A244S, Q591L counted along it
# Summary of the method: as §1
# SV2A [5] = target: SV2A (Homo sapiens, UniProt Q7L0J3); assay: 3H-UCB-J binding with or without UCB1244283; conditions: Kd of 3H-UCB-J binding to SV2A
# SV2A (Homo sapiens, UniProt Q7L0J3), sequence (Q7L0J3 65-742 limits assumed): as the sequence (Q7L0J3 65-742 L655Q limits assumed) above, with Q591L counted along it
# [6] = by slowing the rate of dissociation
# SV2A-D670A, sequence (Q7L0J3 65-742 D670A limits assumed): as the sequence (Q7L0J3 65-742 L655Q limits assumed) above, with Q591L, D606A counted along it
# SV2A-W300A, sequence (Q7L0J3 65-742 W300A limits assumed): as the sequence (Q7L0J3 65-742 L655Q limits assumed) above, with W236A, Q591L counted along it
smiles,measurement,setting,value
"COCc1nn2c(CN3CC(CC(F)(F)Cl)CC3=O)c(C(F)(F)F)nc2s1 (single isomer, unassigned) [PSL]",affinity for all SV2 members,all SV2 members (SV2s),nanomolar affinity
"CCC[C@@H]1CC(=O)N([C@@H](CC)C(N)=O)C1 [BRV, (2S)-2-((4R)-2-oxo-4-propylpyrrolidin-1-yl)butanamide]",higher affinity for SV2A compared to SV2B and SV2C,[1],at least 100 fold
"CC[C@@H](C(N)=O)N1CCCC1=O [LEV, 2S-(2-oxo-1-pyrrolidinyl)butanamide]",higher affinity for SV2A compared to SV2B and SV2C,[1],at least 100 fold
same,LEV binding to mutant,"SV2A-D670A; D670A, with or without UCB1244283",unable to measure any significant LEV binding
same,LEV binding to mutant,"SV2A-W300A; W300A, with or without UCB1244283",unable to measure any significant LEV binding
"COc1ccccc1NC(=O)CC(C)Cc1cc(C)cc(C)c1 (centres unmarked) [UCB1244283, 4-(3,5-dimethylphenyl)-N-(2-methoxyphenyl)-3-methylbutanamide]",change in LEV binding on addition of UCB1244283,SV2A L655Q mutant,do not show a significant change in LEV binding
same,protection against seizures,sound-sensitive mice,protection against both tonic and clonic seizures
same,EC50,SV2A-F184A,0.2 ± 0.04 µM
same,enhancement of EC50 for UCB1244283 compared to wild-type,SV2A-F184A; F184A mutant,~ 3 fold
same,binding to the PSL-bound SV2A complex,PSL-bound SV2A complex,does not bind
same,increase in binding affinity for BRV on incubation of UCB1244283 with SV2A,SV2A [2]; [6],10 fold
same,increase in binding affinity for LEV on incubation of UCB1244283 with SV2A,SV2A [2]; [6],2.5 fold
same,increase in maximum binding capacity (Bmax) for BRV,SV2A [2]; with UCB1244283,1.4 fold
same,increase in maximum binding capacity (Bmax) for LEV,SV2A [2]; with UCB1244283,twofold
same,EC50,SV2A-F188A,0.07 ± 0.01 µM
same,enhancement of EC50 for UCB1244283 compared to wild-type,SV2A-F188A; F188A mutant,~9 fold
same,effect of UCB1244283 on BRV binding,[3],increases both the Bmax and binding affinity
same,effect of UCB1244283 on LEV binding,[3],only increases the Bmax
same,EC50,[4],0.7 ± 0.3 µM
same,increase in specific counts of 3H-LEV binding,"[4]; saturating 3H-LEV (~4 µM), with vs without UCB1244283 30 µM",~ 2 fold
same,effect on maximum specific binding (Bmax) of 3H-LEV,"SV2A-D670A; UCB1244283 30 µM, 3H-LEV 3.3 µM, SV2A-D670A",does not enhance
same,change in LEV binding on addition of UCB1244283,SV2A G659N mutant,do not show a significant change in LEV binding
same,change in LEV binding on addition of UCB1244283,SV2A T465A mutant,do not show a significant change in LEV binding
same,EC50,SV2A-G659C,1 ± 0.8 µM
same,reduction in Bmax of 3H-LEV binding compared to wild-type,"SV2A-G659C; G659C mutant, with UCB1244283",~ 4 fold
same,change in LEV binding on addition of UCB1244283,SV2A A308S mutant,do not show a significant change in LEV binding
same,effect on maximum specific binding (Bmax) of 3H-LEV,"SV2A-W300A; UCB1244283 30 µM, 3H-LEV 3.3 µM, SV2A-W300A",does not enhance
"Cc1cnccc1CN1C[C@@H](c2cc(F)c(F)c(F)c2)CC1=O [UCB-J, (4R)-1-((3-Methyl-4-pyridinyl)methyl)-4-(3,4,5-trifluorophenyl)-2-pyrrolidinone]",Kd,SV2A [5]; in the absence of UCB1244283,0.0053 ± 0.0008 µM
same,Kd,SV2A [5]; in the presence of saturating UCB1244283,0.006 ± 0.001 µM
